We go through 23 molecules from ChEMBL document CHEMBL1781938, “New 3-, 8-disubstituted pyrazolo[5,1-c][1,2,4]benzotriazines useful for studying the interaction with the HBp-3 area (hydrogen bond point area) in the benzodiazepine site on the γ-aminobutyric acid type A (GABAA) receptor” (Bioorg Med Chem, 2011).

As a reminder, the Ki is the dissociation constant of the complex between target and ligand, obtained from inhibition or displacement. Read a high Ki as weaker binding.

Assay [1] can be described thus: Displacement of [3H]Ro151788 from bovine GABA-A receptor. Also noted: species or system Bos taurus. In a few lines:
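Competition binding against [3H]flumazenil (Ro 15-1788) at the benzodiazepine site, using bovine cerebral cortex membranes diluted in 50 mM Tris–citrate pH 7.4. Protein was measured by the Lowry method. Each compound was run at six or more concentrations. Ki was derived only for compounds giving more than 80% inhibition of specific binding at 10 µM.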
Background: Displacement assays read how much labelled ligand stays bound in the presence of the test substance.

For assay [2], the species on record is Bos taurus. Put plainly: Displacement of [3H]Ro151788 from bovine GABA-A receptor at 10 uM. Summed up: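 Bovine cerebral cortex membranes diluted in 50 mM Tris–citrate buffer pH 7.4, with protein measured by Lowry. Specific binding of [3H]flumazenil (Ro 15-1788) was read as percent inhibition with test compound at a fixed 10 µM. Compounds inhibiting by more than 80% went on to Ki determination.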

With `[O-][n+]1nc2c(-c3ccsc3)cnn2c2cc(-c3ccco3)ccc21`, the Ki in assay [1] was 209 nM. Moreover, the Activity in assay [2] is more than 80%.

The molecule `[O-][n+]1nc2c(-c3ccsc3)cnn2c2cc(-c3cccs3)ccc21` returned a Ki in assay [1] of 370 nM. Moreover, the Activity in assay [2] was more than 80%.

In assay [1], `COc1ccc(-c2ccc3c(c2)n2ncc(-c4ccsc4)c2n[n+]3[O-])cc1` displayed a Ki of 817 nM. In assay [2], this molecule had an Activity of more than 80%.

Turning to `[O-][n+]1nc2c(-c3ccc[nH]3)cnn2c2cc(-c3ccsc3)ccc21`, in assay [1], the Ki was 48.3 nM. Further, the Activity in assay [2] was more than 80%.

Molecule `[O-][n+]1nc2c(I)cnn2c2cc(-c3ccc[nH]3)ccc21` displayed a Ki in assay [1] of 25 nM. Also, in assay [2], the Activity was more than 80%.

With `[O-][n+]1nc2c(I)cnn2c2cc(-c3cccs3)ccc21`, in assay [1], the affinity corresponds to a Ki of 202 nM. In addition, the Activity in assay [2] was more than 80%.

`CC(C)(C)OC(=O)n1cccc1-c1ccc2c(c1)n1ncc(C(=O)OCc3cccs3)c1n[n+]2[O-]` registered a Ki in assay [1] of 395 nM. Further, the Activity in assay [2] is more than 80%.

In assay [1], `[O-][n+]1nc2c(I)cnn2c2cc(-c3ccco3)ccc21` had a Ki of 190 nM. Also, the Activity in assay [2] is more than 80%.

`COc1ccccc1-c1ccc2c(c1)n1ncc(I)c1n[n+]2[O-]` gave a Ki in assay [1] of 305 nM. The Activity in assay [2] is more than 80%.

In the case of `COc1ccc(-c2ccc3c(c2)n2ncc(C(=O)OCc4cccs4)c2n[n+]3[O-])cc1`, the Ki in assay [1] worked out at 29.4 nM. Also, in assay [2], the Activity was more than 80%.

For `O=C(OCc1cccs1)c1cnn2c1n[n+]([O-])c1ccc(-c3ccco3)cc12`, the Ki in assay [1] stood at 54.8 nM. The molecule further came in with an Activity in assay [2] of more than 80%.

In assay [1], `[O-][n+]1nc2c(I)cnn2c2cc(-c3ccsc3)ccc21` yielded a Ki of 56 nM. Further, the Activity in assay [2] was more than 80%.

On to `COC(=O)c1cnn2c1n[n+]([O-])c1ccc(-c3ccc[nH]3)cc12`, for which affinity in assay [1] was put at a Ki of 14.9 nM. Besides, the Activity in assay [2] was more than 80%.

In turn, `[O-][n+]1nc2c(I)cnn2c2cc(-c3ccccc3O)ccc21` had a Ki in assay [1] of 2480 nM. Also, the Activity in assay [2] was more than 80%.

`[O-][n+]1nc2c(-c3ccsc3)cnn2c2cc(-c3ccsc3)ccc21` showed a Ki in assay [1] of 357 nM. The molecule further showed an Activity in assay [2] of more than 80%.

`COc1ccc(-c2ccc3c(c2)n2ncc(I)c2n[n+]3[O-])cc1` returned a Ki in assay [1] of 241 nM. The Activity in assay [2] is more than 80%.

`[O-][n+]1nc2c(-c3ccsc3)cnn2c2cc(-c3ccccc3)ccc21` displayed a Ki in assay [1] of 642 nM. In assay [2], this molecule showed an Activity of more than 80%.

Consider `[O-][n+]1nc2c(I)cnn2c2cc(-c3ccncc3)ccc21`, for which the Ki in assay [1] is 2380 nM. In assay [2], the Activity is more than 80%.

In the case of `COc1ccc(-c2ccc3c(c2)n2ncc(C(=O)c4ccco4)c2n[n+]3[O-])cc1`, the Ki in assay [1] was 239 nM. The Activity in assay [2] was more than 80%.

As for `O=C(c1ccco1)c1cnn2c1n[n+]([O-])c1ccc(-c3ccc[nH]3)cc12`, the inhibition constant (Ki) in assay [1] is 63 nM. In assay [2], the Activity is more than 80%.

Take `[O-][n+]1nc2c(-c3ccsc3)cnn2c2cc(-c3ccc[nH]3)ccc21`: the affinity in assay [1], expressed as Ki, was 19.4 nM. In assay [2], the Activity is more than 80%.

In assay [1], `O=C(c1ccco1)c1cnn2c1n[n+]([O-])c1ccc(-c3ccco3)cc12` came in with a Ki of 857 nM. Moreover, the Activity in assay [2] was more than 80%.

With `[O-][n+]1nc2c(-c3ccco3)cnn2c2cc(-c3ccsc3)ccc21`, in assay [1], the Ki was found to be 26.9 nM. For the same molecule, the Activity in assay [2] was more than 80%.
